This is a sample that favours compounds with a hit; in the whole collection about 2.7% have one here.
bovine MsrA act: bovine MsrA enzyme activators, primary screen, biochemical, absorbance, HTS | AID 602163, 2012 | 360,000 tested, 0.3% active | purified bovine MsrA, absorbance read-out | Methionine sulfoxide reductase A (Bos taurus) | activation, % at 10.6 µM; in the data active = activation above about 7.5%
NR1D1 modulator: modulators of Rev-erb alpha DNA binding, primary screen, biochemical, FITC-DNA, fluorescence polarization, uHTS; 370,000 tested, 0.79% active; Rev-erbα–FITC-DNA binding, 90 min; AID 1259318, 2017; activity, % at 10 µM; Nuclear receptor subfamily 1 group D member 1 (Homo sapiens), P20393;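 active = activity above about 14%, limit read from the data; passing the limit was not always enough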
HGIII-sPLA2 inh: human group III sPLA2 inhibitors, primary screen, biochemical, QFRET, BODIPY PC-A2 liposome substrate; Group 3 secretory phospholipase A2 (Homo sapiens), Q9NZ20; QFRET BODIPY PC-A2 liposome hydrolysis, fluorescence; inhibition, % at 12.2 µM; 370,000 tested, 0.56% active; AID 743126, 2013;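 active = inhibition above mean plus 3 SD of compounds lying within the high and low control bounds, cut at about 19% in these data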
ARFGAP1 inhibitor: inhibitors of rat ARFGAP1 GAP activity, primary screen, biochemical, fluorescence polarization, GDP tracer. ADP-ribosylation factor GTPase-activating protein 1 (Rattus norvegicus), Q62848. Arfgap1-stimulated ARF1 GTP hydrolysis, GDP FP detection. inhibition, % at 16.5 µM. 360,000 tested, 0.26% active. AID 651572, 2012;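 active = inhibition above a per-plate limit, mean inhibition of low control wells plus 3 SD, cut at about 25% in these data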
Target sequence (Q62848 1-136 limits assumed): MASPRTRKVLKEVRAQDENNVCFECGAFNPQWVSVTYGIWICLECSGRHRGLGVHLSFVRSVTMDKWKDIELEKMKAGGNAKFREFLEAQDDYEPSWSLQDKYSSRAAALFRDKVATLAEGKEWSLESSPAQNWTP
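Replicates: Single well per compound | Assay system: Truncated rat Arfgap1 GAP domain | Control set: No-Arfgap1 wells (100%) versus DMSO full-reaction wells (0%) | Times: Enzyme reaction 120 min at 25 °C after 20 min preincubation | Reagent: Human ARF1(Δ1-17)-GTP substrate | Measured by: Tracer-displacement fluorescence polarization with EDTA stop, 620/688 nm | Measure: Percent inhibition of Arfgap1-stimulated GTP hydrolysis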
MsrA inh: bovine MsrA enzyme inhibitors, primary screen, biochemical, absorbance, HTS | Methionine sulfoxide reductase A (Bos taurus) | purified bovine MsrA, absorbance read-out | inhibition, % at 15.5 µM | 360,000 tested, 0.75% active | AID 651718, 2012; in the data active = inhibition above about 4.5%
ASAP1 inh: inhibitors of human ASAP1 ArfGAP activity, primary screen, biochemical, fluorescence polarization. ASAP1-stimulated ARF1 GTP hydrolysis, GDP FP detection. inhibition, % at 16.5 µM. 360,000 tested, 0.19% active. AID 624377, 2012; in the data active = inhibition above about 25%
Target sequence (Q9ULH1 325-724 limits assumed): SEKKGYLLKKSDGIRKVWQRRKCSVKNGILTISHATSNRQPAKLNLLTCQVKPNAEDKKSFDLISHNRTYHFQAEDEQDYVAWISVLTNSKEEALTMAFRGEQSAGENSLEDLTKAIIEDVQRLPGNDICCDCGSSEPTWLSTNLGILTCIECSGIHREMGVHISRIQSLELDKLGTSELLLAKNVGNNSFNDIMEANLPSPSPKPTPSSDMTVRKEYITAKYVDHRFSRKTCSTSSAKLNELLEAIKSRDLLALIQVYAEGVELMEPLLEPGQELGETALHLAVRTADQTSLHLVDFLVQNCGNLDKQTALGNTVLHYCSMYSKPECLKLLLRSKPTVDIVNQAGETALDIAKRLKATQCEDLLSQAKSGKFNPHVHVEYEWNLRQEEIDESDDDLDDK
ASAP1 inh confirm: ASAP1 GAP activity inhibitors, confirmation, biochemical, fluorescence polarization, human, triplicate. shares compounds with ASAP1 inh. ASAP1-stimulated Arf1 GTPase, GDP fluorescence polarization. inhibition, % at 16.5 µM. 620 tested, 37% active;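 active = mean inhibition over triplicates exceeds the hit threshold derived for the earlier primary screening run, cut at about 25% in these data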
A number is an active result.

How did Cc1ccc(NC(=O)C(OC(=O)c2ccc(O)cc2)c2ccccc2)cc1Cl (centres undefined) do in these assays?
bovine MsrA act: inactive; NR1D1 modulator: inactive; HGIII-sPLA2 inh: inactive; ARFGAP1 inhibitor: inactive; MsrA inh: inactive; ASAP1 inh: 27.6; ASAP1 inh confirm: inactive

Results for N[C@@H](CSCCCO)C(=O)O ?
NR1D1 modulator: inactive

What do the screens show for `COc1ccc(Nc2ncnc3sc(-c4ccccc4)cc23)cc1OC`?
bovine MsrA act: inactive; NR1D1 modulator: inactive; HGIII-sPLA2 inh: inactive; ARFGAP1 inhibitor: inactive; MsrA inh: inactive; ASAP1 inh: 26; ASAP1 inh confirm: 28

How did N#Cc1ccc(OCCCN2CCC(C(O)(c3ccccc3)c3ccccc3)CC2)cc1 do in these assays?
NR1D1 modulator: inactive; HGIII-sPLA2 inh: inactive; ARFGAP1 inhibitor: inactive; MsrA inh: inactive; ASAP1 inh: 25; ASAP1 inh confirm: inactive

Results for C=CCNC1=C(Cl)C(=O)c2ccccc2C1=O ?
bovine MsrA act: inactive; NR1D1 modulator: inactive; HGIII-sPLA2 inh: inactive; ARFGAP1 inhibitor: inactive; MsrA inh: inactive; ASAP1 inh: inactive

How did CC1=[N+](C)c2c(ccc3cccnc23)C1(C)C do in these assays?
bovine MsrA act: inactive; NR1D1 modulator: inactive; HGIII-sPLA2 inh: inactive; ARFGAP1 inhibitor: 70.5; MsrA inh: inactive; ASAP1 inh: 50.9; ASAP1 inh confirm: 31.8

Results for COc1cccc(C(=O)Nc2cccc(-c3ccc4nncn4n3)c2)c1OC ?
bovine MsrA act: inactive; NR1D1 modulator: inactive; HGIII-sPLA2 inh: inactive; ARFGAP1 inhibitor: inactive; MsrA inh: inactive; ASAP1 inh: inactive

What do the screens show for `CCOC(=O)c1sc(NC(=O)Nc2ccccc2F)nc1C`?
bovine MsrA act: inactive; NR1D1 modulator: inactive; HGIII-sPLA2 inh: inactive; ARFGAP1 inhibitor: inactive; MsrA inh: inactive; ASAP1 inh: inactive

What do the screens show for `O=C(O)c1ccccc1C(=O)O`?
bovine MsrA act: inactive; NR1D1 modulator: inactive; HGIII-sPLA2 inh: inactive; ARFGAP1 inhibitor: inactive; MsrA inh: inactive; ASAP1 inh: inactive

How did COC(=O)c1ccccc1-c1ccc(C(c2c(C)[nH][nH]c2=O)c2c(C)[nH][nH]c2=O)o1 do in these assays?
bovine MsrA act: inactive; NR1D1 modulator: inactive; HGIII-sPLA2 inh: inactive; ARFGAP1 inhibitor: inactive; MsrA inh: inactive; ASAP1 inh: 31; ASAP1 inh confirm: inactive

Results for COC(=O)[C@]12C[C@H](CC(=O)N3CCSCC3)C(=O)N(Cc3ccc4c(c3)OCO4)C1=C[C@H](C(C)C)O[C@@H]2C1CC1 ?
NR1D1 modulator: inactive; HGIII-sPLA2 inh: inactive

How did COC(=O)[C@H]1C[C@@]2(C#N)c3ccccc3N(C(=O)OC(C)(C)C)[C@H]2N1C(=O)OC(C)(C)C do in these assays?
NR1D1 modulator: inactive; HGIII-sPLA2 inh: inactive

Results for Cc1c(N=C/C=C/c2ccccc2)c(=O)n(-c2ccccc2)n1C ?
bovine MsrA act: inactive; NR1D1 modulator: inactive; HGIII-sPLA2 inh: inactive; ARFGAP1 inhibitor: inactive; MsrA inh: inactive; ASAP1 inh: inactive

Results for CN(C)c1ccc(/C=C/c2ccc3c4ccccc4ccc3[n+]2-c2ccccc2)cc1 ?
bovine MsrA act: inactive; NR1D1 modulator: inactive; HGIII-sPLA2 inh: 44; ARFGAP1 inhibitor: 123; MsrA inh: inactive; ASAP1 inh: 86; ASAP1 inh confirm: 95

What do the screens show for `CC(C)C[C@@H]1O[C@H](C(C)C)Cc2[nH][nH]c(=O)c21`?
bovine MsrA act: inactive; NR1D1 modulator: inactive; HGIII-sPLA2 inh: inactive; ARFGAP1 inhibitor: inactive; MsrA inh: inactive; ASAP1 inh: inactive

What do the screens show for `CC1(c2ccccc2)NC(=O)N(CCN2C(=O)c3ccccc3C2=O)C1=O` (centres undefined)?
bovine MsrA act: inactive; NR1D1 modulator: inactive; HGIII-sPLA2 inh: inactive; ARFGAP1 inhibitor: inactive; MsrA inh: inactive; ASAP1 inh: 25; ASAP1 inh confirm: inactive

What do the screens show for `C=CCc1cc(Cl)ccc1OCCCNCCO`?
bovine MsrA act: inactive; NR1D1 modulator: inactive; HGIII-sPLA2 inh: inactive; ARFGAP1 inhibitor: inactive; MsrA inh: inactive; ASAP1 inh: inactive

What do the screens show for `Cc1ccc(NC(=O)c2ccc(NCC3CCCO3)c([N+](=O)[O-])c2)cc1Cl` (centres undefined)?
bovine MsrA act: inactive; NR1D1 modulator: inactive; HGIII-sPLA2 inh: inactive; ARFGAP1 inhibitor: inactive; MsrA inh: inactive; ASAP1 inh: 34; ASAP1 inh confirm: 95

Results for CC1(C)Cc2c(c(-c3ccco3)nc3sc4c(NCCO)ncnc4c23)CO1 ?
bovine MsrA act: inactive; NR1D1 modulator: inactive; HGIII-sPLA2 inh: inactive; ARFGAP1 inhibitor: inactive; MsrA inh: inactive; ASAP1 inh: 30.3; ASAP1 inh confirm: inactive

What do the screens show for `COc1ccc(C(=O)N/N=C/c2cccnc2)cc1`?
bovine MsrA act: inactive; NR1D1 modulator: inactive; HGIII-sPLA2 inh: inactive; ARFGAP1 inhibitor: inactive; MsrA inh: inactive; ASAP1 inh: inactive

Results for COC(=O)C1CN(Cc2ccc(F)cc2)CCS(=O)(=O)N1Cc1ccc(C)cc1 (centres undefined) ?
NR1D1 modulator: inactive; HGIII-sPLA2 inh: inactive

How did COc1cc(N)c2ncccc2c1Br do in these assays?
bovine MsrA act: inactive; NR1D1 modulator: inactive; HGIII-sPLA2 inh: inactive; ARFGAP1 inhibitor: inactive; MsrA inh: inactive; ASAP1 inh: 28; ASAP1 inh confirm: inactive

What do the screens show for `NC(=O)CN1C(=O)NC2(CCCc3ccccc32)C1=O` (centres undefined)?
bovine MsrA act: inactive; NR1D1 modulator: inactive; HGIII-sPLA2 inh: inactive; ARFGAP1 inhibitor: inactive; MsrA inh: inactive; ASAP1 inh: 25.1; ASAP1 inh confirm: inactive

Results for Cc1ccc(Cl)cc1Nc1nc(-c2sc(NC(=O)C(C)(C)C)nc2C)cs1 ?
bovine MsrA act: inactive; NR1D1 modulator: inactive; HGIII-sPLA2 inh: inactive; ARFGAP1 inhibitor: inactive; MsrA inh: inactive; ASAP1 inh: 25.1; ASAP1 inh confirm: inactive

Results for Cc1ccc(Cn2c(N)c(S(=O)(=O)c3cccs3)c3nc4ccccc4nc32)cc1 ?
bovine MsrA act: inactive; NR1D1 modulator: inactive; HGIII-sPLA2 inh: inactive; ARFGAP1 inhibitor: inactive; MsrA inh: inactive; ASAP1 inh: inactive

High-throughput results as filed in PubChem.
